Test results from ChEMBL document CHEMBL5252513, “Identification of a Benzoisoxazoloazepine Inhibitor (CPI-0610) of the Bromodomain and Extra-Terminal (BET) Family as a Candidate for Human Clinical Trials” (J Med Chem, 2016).
The source made the active and inactive calls. The calls are words filed in the database; no cut-off is given here.

Assays:
Peregrin = molecular target: T1, Peregrin (Homo sapiens, UniProt P55201); test: Binding affinity to BRPF1 bromodomain (unknown origin) incubated for 60 mins by TR-FRET assay
T1 sequence (P55201 whole entry): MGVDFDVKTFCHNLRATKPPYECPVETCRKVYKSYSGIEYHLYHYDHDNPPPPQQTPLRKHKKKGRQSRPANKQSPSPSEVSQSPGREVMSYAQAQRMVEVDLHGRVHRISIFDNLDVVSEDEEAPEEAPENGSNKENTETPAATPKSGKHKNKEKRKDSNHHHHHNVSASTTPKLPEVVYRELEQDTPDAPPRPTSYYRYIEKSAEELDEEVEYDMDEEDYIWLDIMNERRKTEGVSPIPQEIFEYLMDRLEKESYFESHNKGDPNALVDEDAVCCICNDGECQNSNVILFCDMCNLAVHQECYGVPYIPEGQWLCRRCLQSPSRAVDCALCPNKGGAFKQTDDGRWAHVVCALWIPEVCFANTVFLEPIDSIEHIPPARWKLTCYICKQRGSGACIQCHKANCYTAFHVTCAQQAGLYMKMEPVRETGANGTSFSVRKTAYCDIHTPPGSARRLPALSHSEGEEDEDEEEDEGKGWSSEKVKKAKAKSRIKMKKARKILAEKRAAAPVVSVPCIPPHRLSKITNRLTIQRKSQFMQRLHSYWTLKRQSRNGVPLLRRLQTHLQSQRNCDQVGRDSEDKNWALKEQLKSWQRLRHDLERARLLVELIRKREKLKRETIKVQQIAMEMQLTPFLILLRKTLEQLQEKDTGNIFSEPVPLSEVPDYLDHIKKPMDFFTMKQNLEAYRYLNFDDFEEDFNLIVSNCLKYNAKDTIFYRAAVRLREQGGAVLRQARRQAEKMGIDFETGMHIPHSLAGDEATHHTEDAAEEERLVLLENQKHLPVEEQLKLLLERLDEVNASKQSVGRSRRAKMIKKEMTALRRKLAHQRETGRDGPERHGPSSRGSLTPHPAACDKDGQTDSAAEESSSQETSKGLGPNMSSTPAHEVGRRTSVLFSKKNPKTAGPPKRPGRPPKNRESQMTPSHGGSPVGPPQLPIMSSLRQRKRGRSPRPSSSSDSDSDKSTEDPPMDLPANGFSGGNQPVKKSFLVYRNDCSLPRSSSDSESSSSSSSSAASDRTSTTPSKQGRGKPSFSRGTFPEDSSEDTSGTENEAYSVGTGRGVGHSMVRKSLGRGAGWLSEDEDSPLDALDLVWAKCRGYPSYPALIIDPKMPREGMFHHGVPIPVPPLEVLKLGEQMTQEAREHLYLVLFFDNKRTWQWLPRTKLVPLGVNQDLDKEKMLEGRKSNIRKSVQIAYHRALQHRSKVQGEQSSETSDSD

[1] = molecular target: T2, Transcription intermediary factor 1-alpha (Homo sapiens, UniProt O15164); test: Displacement of biotinylated JQ1 from TRIM24 bromodomain (unknown origin) incubated for 20 mins by AlphaLISA assay
T2 sequence (O15164 whole entry): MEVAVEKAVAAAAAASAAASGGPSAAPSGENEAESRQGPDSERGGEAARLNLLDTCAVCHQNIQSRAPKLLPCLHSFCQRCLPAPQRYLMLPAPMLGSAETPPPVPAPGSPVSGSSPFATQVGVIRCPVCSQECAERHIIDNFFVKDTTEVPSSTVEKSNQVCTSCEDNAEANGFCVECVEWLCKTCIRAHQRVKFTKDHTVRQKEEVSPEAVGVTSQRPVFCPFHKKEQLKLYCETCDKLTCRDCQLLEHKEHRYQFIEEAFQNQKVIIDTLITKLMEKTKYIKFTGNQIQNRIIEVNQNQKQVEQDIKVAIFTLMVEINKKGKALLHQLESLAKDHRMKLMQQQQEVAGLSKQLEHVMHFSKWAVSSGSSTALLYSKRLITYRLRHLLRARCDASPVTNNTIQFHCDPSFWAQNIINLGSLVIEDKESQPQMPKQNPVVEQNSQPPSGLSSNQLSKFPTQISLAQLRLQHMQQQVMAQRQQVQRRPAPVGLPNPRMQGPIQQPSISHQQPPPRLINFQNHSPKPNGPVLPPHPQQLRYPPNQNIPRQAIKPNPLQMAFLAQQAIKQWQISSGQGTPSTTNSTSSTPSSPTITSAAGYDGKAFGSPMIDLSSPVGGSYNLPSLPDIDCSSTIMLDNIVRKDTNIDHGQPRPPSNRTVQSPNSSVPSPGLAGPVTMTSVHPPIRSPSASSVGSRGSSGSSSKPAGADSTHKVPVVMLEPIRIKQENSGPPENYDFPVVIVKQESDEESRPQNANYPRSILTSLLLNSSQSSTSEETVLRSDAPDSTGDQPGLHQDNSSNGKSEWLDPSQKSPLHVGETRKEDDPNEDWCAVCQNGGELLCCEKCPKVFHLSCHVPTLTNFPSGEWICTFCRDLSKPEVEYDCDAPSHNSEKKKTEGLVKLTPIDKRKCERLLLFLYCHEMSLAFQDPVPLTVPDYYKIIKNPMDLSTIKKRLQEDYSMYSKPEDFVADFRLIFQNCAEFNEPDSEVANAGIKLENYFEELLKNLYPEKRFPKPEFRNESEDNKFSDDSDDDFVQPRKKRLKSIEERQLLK

[2] = Protein binding in dog plasma; assay type: ADME, cell-free, Canis lupus familiaris; conditions: read-out: PPB (converted)
[3] = Half life in dog plasma at 0.5 mg/kg,iv; assay type: ADME, organism-based, Canis lupus familiaris
[4] = Apparent oral clearance in human patient with progression lymphoma at 300 mg,po QD consecutively for 14 days; assay type: ADME; conditions: in vivo, 336 h, time 14 day
Outline: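 Phase I trial in patients with hematologic malignancies, oral dosing once daily with escalating cohorts; values are from the 300 mg dose on day 14. AUC0-24 was taken as exposure over 24 h. Apparent clearance was calculated as Dose/AUC0-24.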

MV4-11 = test: Antitumor activity against human MV4-11 cells xenografted in BALB/c mouse assessed as complete tumor growth inhibition at 10 mg/kg,sc BID in presence of doxorubicin at 2 mg/kg,iv BIW for 28 days; assay type: functional, organism-based; conditions: time 28.0 day
[5] = Toxicity against BALB/c mouse plasma xenografted with human MV4-11 cells assessed as body weight loss at 10 mg/kg,sc BID in presence of doxorubicin at 2 mg/kg,iv BIW for 28 days; assay type: organism-based; conditions: in vivo, 672 h, time 28 day
Outline: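 MV-4-11 acute myeloid leukemia mouse xenograft; BET inhibitor given subcutaneously 10 mg/kg twice daily, doxorubicin 2 mg/kg IV twice weekly, alone or combined, for 28 days; body weight change (%) tracked over treatment against vehicle.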

[6] = Toxicity in rat assessed as hypocellularity of bone marrow with associated anemia and thrombocytopenia at 2 to 20 mg/kg,po QD consecutive for 14 days followed by 2 weeks recovery period; assay type: organism-based; conditions: in vivo, 336 h, dose 2-20 mg/kg, time 14 day
Outline: (§1)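 Oral suspension given once daily for 14 consecutive days (rat 2, 6, 20 mg/kg; dog 2, 4, 6 mg/kg) in dose range-finding and GLP repeat-dose studies, GLP arms with an added 2-week recovery period; histopathology and clinical pathology findings recorded.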

[7] = Toxicity in rat assessed as GI mucosal atrophy at 2 to 20 mg/kg,po QD consecutive for 14 days followed by 2 weeks recovery period; assay type: organism-based; conditions: in vivo, 336 h, dose 2-20 mg/kg, time 14 day; outline: as §1

IC50 (Peregrin): > 20 µM
IC50 [1]: > 20 µM
fraction unbound [2]: 0.04
half-life [3]: 9 h
CL/F [4]: 21 L/h
SMILES: Cc1noc2c1-c1ccccc1C(c1ccc(Cl)cc1)=N[C@H]2CC(N)=O [PELABRESIB]
Activity (MV4-11): Active
Activity [5]: Non-Toxic
Activity [6]: Toxic
Activity [7]: Toxic
